Results as given in ChEMBL document CHEMBL1156171, “N-aryltriazole ribonucleosides with potent antiproliferative activity against drug-resistant pancreatic cancer” (2010).
Calls of active or inactive are those of the source. No cut-off for these calls is given here.

Key:
[1] = tested on: MIA PaCa-2; assay: Antiproliferative activity against human MIAPaCa2 cells assessed as cell viability at 50 uM after 48 hrs by MTT assay; format: functional; conditions: MIA PaCa-2, 48 h, read-out: Activity
How it was run: (§1)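 Cells exposed to 50 µM compound (fresh medium) for 48 h at 37 °C, 5% CO2; untreated control. Viable cells counted by MTT colorimetric assay. Documented for MiaPaCa-2: DMEM + 10% FBS, 15,000 cells/well, overnight attachment before treatment.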

[2] = tested on: Capan-2; assay: Antiproliferative activity against human Capan2 cells assessed as cell viability at 50 uM after 48 hrs by MTT assay; format: functional; conditions: Capan-2, 48 h, read-out: Activity; how it was run: as §1
[3] = tested on: PC-3; assay: Antiproliferative activity against human PC3 cells assessed as cell viability at 50 uM after 48 hrs by MTT assay; format: functional; conditions: PC-3, 48 h, read-out: Activity; how it was run: as §1
[4] = tested on: MIA PaCa-2; assay: Antiproliferative activity against human MIAPaCa2 cells assessed as cell viability after 48 hrs by MTT assay; format: functional, cell-based
How it was run: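 MiaPaCa-2 cells in DMEM + 10% FBS, plated at 15,000 cells/well and attached overnight. Medium then replaced with fresh medium holding compound over a dose range; 37 °C, 5% CO2, 48 h. Viable cells determined by MTT colorimetric assay relative to untreated control.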

[5] = tested on: MIA PaCa-2; assay: Induction of apoptosis in human MIAPaCa2 cells assessed as increase in sub-G1/G0 cell fraction at 50 uM after 48 hrs using propidium iodide staining by FACS analysis; format: functional, cell-based
How it was run: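 MiaPaCa-2 cells plated at 10^6 per dish, grown overnight, then given fresh medium with 50 µM compound for 48 h; untreated negative control. Cells trypsinized, PBS-washed, fixed overnight in cold 70% ethanol at 4 °C, RNase-treated, propidium iodide stained, and sub-G1/G0 fraction read by flow cytometry. Triplicate samples.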

[6] = tested on: MIA PaCa-2; assay: Induction of apoptosis in human MIAPaCa2 cells assessed as increase in caspase 3/7 activation at 50 uM after 24 hrs by luminescence assay; format: functional, cell-based
How it was run: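 MiaPaCa-2 cells plated at 15,000 cells/well and treated 24 h later with 50 µM compound for 24 h. Caspase-Glo 3/7 reagent added; DEVD-containing luminogenic substrate cleavage read as luminescence after 1 h at room temperature. Untreated cells as control.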

## CCCc1ccc(Nc2nc(C(=O)OC)n([C@@H]3O[C@H](COC(C)=O)[C@@H](OC(C)=O)[C@H]3OC(C)=O)n2)cc1
[1]
  viability at 50 µM: 103%
[2]
  viability at 50 µM: 95.9%
[3]
  viability at 50 µM: 90.2%

## COC(=O)c1nc(Nc2ccc(C)cc2)nn1[C@@H]1O[C@H](COC(C)=O)[C@@H](OC(C)=O)[C@H]1OC(C)=O
[1]
  viability at 50 µM: 58.6%
[2]
  viability at 50 µM: 47.1%
[3]
  viability at 50 µM: 68.6%
[4]
  Activity: Dose-dependent effect
[5]
  Activity: Active
[6]
  Activity: Active

## COC(=O)c1nc(Nc2ccc(C(F)(F)F)cc2)nn1[C@@H]1O[C@H](COC(C)=O)[C@@H](OC(C)=O)[C@H]1OC(C)=O
[1]
  viability at 50 µM: 98.6%
[2]
  viability at 50 µM: 64.4%
[3]
  viability at 50 µM: 88.4%

## COC(=O)c1nc(Nc2ccc(F)cc2)nn1[C@@H]1O[C@H](COC(C)=O)[C@@H](OC(C)=O)[C@H]1OC(C)=O
[1]
  viability at 50 µM: 80.2%
[2]
  viability at 50 µM: 79.8%
[3]
  viability at 50 µM: 84.7%

## CC(=O)O[C@H]1C(=O)[C@@]2(C)[C@H]([C@H](OC(=O)c3ccccc3)[C@]3(O)C[C@H](OC(=O)[C@H](O)[C@@H](NC(=O)c4ccccc4)c4ccccc4)C(C)=C1C3(C)C)[C@]1(OC(C)=O)CO[C@@H]1C[C@@H]2O [PACLITAXEL]
[3]
  viability at 50 µM: 41.3%

## CSc1ccc(Nc2nc(C(N)=O)n([C@@H]3O[C@H](CO)[C@@H](O)[C@H]3O)n2)cc1
[1]
  viability at 50 µM: 98.6%
[2]
  viability at 50 µM: 71.1%
[3]
  viability at 50 µM: 92.1%

## NC(=O)c1nc(Nc2ccc(F)cc2)nn1[C@@H]1O[C@H](CO)[C@@H](O)[C@H]1O
[1]
  viability at 50 µM: 68.1%
[2]
  viability at 50 µM: 62.9%
[3]
  viability at 50 µM: 67%

## COC(=O)c1nc(Nc2cccc(C)c2)nn1[C@@H]1O[C@H](COC(C)=O)[C@@H](OC(C)=O)[C@H]1OC(C)=O
[1]
  viability at 50 µM: 99.9%
[2]
  viability at 50 µM: 84.9%
[3]
  viability at 50 µM: 94.2%

## Nc1ccn([C@@H]2O[C@H](CO)[C@@H](O)C2(F)F)c(=O)n1 [GEMCITABINE]
[1]
  viability at 50 µM: 70.4%
[2]
  viability at 50 µM: 32.7%

## NC(=O)c1nc(Nc2ccccc2)nn1[C@@H]1O[C@H](CO)[C@@H](O)[C@H]1O
[1]
  viability at 50 µM: 68%
[2]
  viability at 50 µM: 46.6%
[3]
  viability at 50 µM: 73.9%

## Cc1ccc(Nc2nc(C(N)=O)n([C@@H]3O[C@H](CO)[C@@H](O)[C@H]3O)n2)cc1
[1]
  viability at 50 µM: 85.6%
[2]
  viability at 50 µM: 63.9%
[3]
  viability at 50 µM: 108%

## NC(=O)c1nc(Nc2cccc(Cl)c2)nn1[C@@H]1O[C@H](CO)[C@@H](O)[C@H]1O
[1]
  viability at 50 µM: 88.7%
[2]
  viability at 50 µM: 66.2%
[3]
  viability at 50 µM: 77.4%

## CCCc1ccc(Nc2nc(C(N)=O)n([C@@H]3O[C@H](CO)[C@@H](O)[C@H]3O)n2)cc1
[1]
  viability at 50 µM: 103%
[2]
  viability at 50 µM: 71.5%
[3]
  viability at 50 µM: 90.3%

## COC(=O)c1nc(Nc2ccc(OC)cc2)nn1[C@@H]1O[C@H](COC(C)=O)[C@@H](OC(C)=O)[C@H]1OC(C)=O
[1]
  viability at 50 µM: 96.4%
[2]
  viability at 50 µM: 72%
[3]
  viability at 50 µM: 85.6%

## CCc1ccc(Nc2nc(C(=O)OC)n([C@@H]3O[C@H](COC(C)=O)[C@@H](OC(C)=O)[C@H]3OC(C)=O)n2)cc1
[1]
  viability at 50 µM: 99%
[2]
  viability at 50 µM: 90%
[3]
  viability at 50 µM: 96.1%

## COC(=O)c1nc(Nc2ccc(SC)cc2)nn1[C@@H]1O[C@H](COC(C)=O)[C@@H](OC(C)=O)[C@H]1OC(C)=O
[1]
  viability at 50 µM: 85.4%
[2]
  viability at 50 µM: 88.1%
[3]
  viability at 50 µM: 106%

## COC(=O)c1nc(Nc2ccccc2)nn1[C@@H]1O[C@H](COC(C)=O)[C@@H](OC(C)=O)[C@H]1OC(C)=O
[1]
  viability at 50 µM: 138%
[2]
  viability at 50 µM: 96.2%
[3]
  viability at 50 µM: 91%

## NC(=O)c1nc(Nc2ccc(C(F)(F)F)cc2)nn1[C@@H]1O[C@H](CO)[C@@H](O)[C@H]1O
[1]
  viability at 50 µM: 100%
[2]
  viability at 50 µM: 122%
[3]
  viability at 50 µM: 89.4%

## COc1ccc(Nc2nc(C(N)=O)n([C@@H]3O[C@H](CO)[C@@H](O)[C@H]3O)n2)cc1
[1]
  viability at 50 µM: 126%
[2]
  viability at 50 µM: 126%
[3]
  viability at 50 µM: 102%

## CCc1ccc(Nc2nc(C(N)=O)n([C@@H]3O[C@H](CO)[C@@H](O)[C@H]3O)n2)cc1
[1]
  viability at 50 µM: 99.8%
[2]
  viability at 50 µM: 66%
[3]
  viability at 50 µM: 91.4%

## Cc1cccc(Nc2nc(C(N)=O)n([C@@H]3O[C@H](CO)[C@@H](O)[C@H]3O)n2)c1
[1]
  viability at 50 µM: 100%
[2]
  viability at 50 µM: 76.3%
[3]
  viability at 50 µM: 96.2%

## NC(=O)c1nc(Nc2ccc(Cl)cc2)nn1[C@@H]1O[C@H](CO)[C@@H](O)[C@H]1O
[1]
  viability at 50 µM: 95.9%
[2]
  viability at 50 µM: 72.8%
[3]
  viability at 50 µM: 70.2%

## COC(=O)c1nc(Nc2cccc(Cl)c2)nn1[C@@H]1O[C@H](COC(C)=O)[C@@H](OC(C)=O)[C@H]1OC(C)=O
[1]
  viability at 50 µM: 72.4%
[2]
  viability at 50 µM: 65.8%
[3]
  viability at 50 µM: 69.8%

## COC(=O)c1nc(Nc2ccc(Cl)cc2)nn1[C@@H]1O[C@H](COC(C)=O)[C@@H](OC(C)=O)[C@H]1OC(C)=O
[1]
  viability at 50 µM: 43.8%
[2]
  viability at 50 µM: 59.6%
[3]
  viability at 50 µM: 60.2%
[4]
  Activity: Dose-dependent effect
[5]
  Activity: Active
[6]
  Activity: Active
